Results from ChEMBL document CHEMBL4513216, “Probing the Open Global Health Chemical Diversity Library for Multistage-Active Starting Points for Next-Generation Antimalarials” (ACS Infect Dis, 2020).

Experiment: Toxicity liver stage against HepG2, at 10uM
Assay type: cell-based
Set-up: test concentration 10 uM, cell line HepG2-A16-CD81EGFP
Conditions: human, HepG2-A16-CD81EGFP cells; read-out: INHIBITION
How it was run: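 Uninfected HepG2-A16-CD81EGFP cells, 3 × 10^3 per well, 1536-well, plated on prespotted compound at 10 μM final, parasite-free screening media added to match infected plates; puromycin 10 μM positive, DMSO 0.5% negative; run in parallel with 48 h PbLuc assay at 37 °C, 5% CO2; viability by CellTiter-Glo luminescence, normalized to controls.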

In the case of `O=C(Nc1nccs1)c1csc(NC2CCCC2)n1`, the cytotoxicity at 10 µM was 42%.

With `CC1=Nc2c(c(=O)[nH]n2C(C)C)C(c2ccc3ncccc3c2)S1` (configuration not stated) the cytotoxicity at 10 µM was 4.66%.

Compound `O=C(C1=COCCO1)N1CC(Oc2nc3c(C(F)(F)F)cccc3s2)C1` has a cytotoxicity at 10 µM of 36%.

With `CCOc1ccc(S(=O)(=O)Nc2cnc(OC)nc2OC)cc1` the cytotoxicity at 10 µM was 44.7%.

Work on `CNC(=O)CS(=O)(=O)C1CCN(S(=O)(=O)c2cccc(Cl)c2C)CC1` yielded a cytotoxicity at 10 µM of 4.73%.

`CN(C)C(=O)N1CCN(C(=O)c2cccc(Cl)c2)CC2(CNC(=O)C2)C1` (configuration not stated) showed a cytotoxicity at 10 µM of 7.61%.

`O=C(Nc1cccc(Cl)c1)c1nn(C2CCS(=O)(=O)C2)c2c1CCCC2` (configuration not stated) showed a cytotoxicity at 10 µM of -12.9%.

`CCOC(=O)Cn1cnc2nc3n(c2c1=O)CCC3` showed a cytotoxicity at 10 µM of -2.06%.

Work on `Cc1cccc(NC(C)C(=O)Nc2nccs2)c1` (configuration not stated) yielded a cytotoxicity at 10 µM of -0.524%.

In the case of `Oc1cc(C2CCCN(Cc3cccs3)C2)nc(-c2ccccn2)n1` (configuration not stated), the cytotoxicity at 10 µM was 29.5%.

`CC(C)(C)n1nnnc1CN(Cc1ccccc1)Cc1ccc(Cl)cc1` showed a cytotoxicity at 10 µM of 28.8%.

In the case of `NS(=O)(=O)c1ccc(NCc2ccccc2F)cc1C(F)(F)F`, the cytotoxicity at 10 µM was -10.2%.

In the case of `CCc1ccc(S(=O)(=O)N2CCCC(c3ncc[nH]3)C2)s1` (configuration not stated), the cytotoxicity at 10 µM was 12.8%.

In the case of `FC(F)Oc1ccc(CNCc2cc(Br)c3c(c2)OCO3)cc1`, the cytotoxicity at 10 µM was 35.1%.

In the case of `CN1CCCN(c2ccc(F)cc2CNC(=O)c2ccsc2)CC1`, the cytotoxicity at 10 µM was -12.3%.

`COc1ccc(C2CCCN2c2ccnc(C)c2Cl)c(OC)c1` (configuration not stated) gave a cytotoxicity at 10 µM of 28.4%.

For `Cn1nccc1C1CCN(Cc2cnn(-c3ccccc3)n2)CC1`, the cytotoxicity at 10 µM was 27.2%.

With `O=C(CN1CCCC(c2ncc[nH]2)C1)NCC(F)(F)F` (configuration not stated) the cytotoxicity at 10 µM was 9.37%.

For `CC1CCN(CCNC(=O)c2sccc2C2CC2)CC1`, the cytotoxicity at 10 µM was -144%.

In the case of `COCCN(Cc1ccccc1)C(=O)c1cnn(C)c1C`, the cytotoxicity at 10 µM was -144%.

`CCCOc1ccccc1C(N)CC(C)C` (configuration not stated) gave a cytotoxicity at 10 µM of -0.595%.

`NC(=O)CCC1CCCN(c2ccnc3cc(F)ccc23)C1` (configuration not stated) showed a cytotoxicity at 10 µM of 14.6%.

`Cc1cc(C2CCCN(Cc3nc(Cc4ccccc4)no3)C2)n[nH]1` (configuration not stated) showed a cytotoxicity at 10 µM of 3.82%.

`COc1cccc(NC(=O)N2CCC(O)(C(F)(F)F)C2)c1` (configuration not stated) gave a cytotoxicity at 10 µM of 3.2%.

Work on `O=C(O)c1cc(S(=O)(=O)Nc2cccc3c2OCCO3)c(Cl)cc1F` yielded a cytotoxicity at 10 µM of -7.08%.

In the case of `CC(CCc1ccccc1F)C(=O)NS(=O)(=O)N(C)C(C)C` (configuration not stated), the cytotoxicity at 10 µM was 10.6%.

In the case of `COCCCC(=O)Nc1cc(Cl)c(Cl)cn1`, the cytotoxicity at 10 µM was 87%.

For `CN(CCc1ccccn1)Cc1nccn1Cc1ccccc1`, the cytotoxicity at 10 µM was 10.1%.

Compound `COc1ccc(CNC(=O)C2=NN(c3ccc(C)cc3)C(=O)CN2)cc1` has a cytotoxicity at 10 µM of 17.5%.

Work on `CC(=O)c1cccc(OCCCC(=O)N(C)Cc2cnn(C)c2)c1` yielded a cytotoxicity at 10 µM of -3.05%.

In the case of `Cc1nc(C(C)(C)NC(=O)Nc2ccc(C#N)cc2)no1`, the cytotoxicity at 10 µM was 13%.

For `COCCN(Cc1ccc(F)cc1Cl)C(=O)c1cnn(C)c1C`, the cytotoxicity at 10 µM was 12.8%.

Compound `Cc1cnn(CC2CCCN2Cc2coc(-c3cccc(F)c3)n2)c1` (configuration not stated) has a cytotoxicity at 10 µM of 1.2%.

For `CC(=O)Nc1cccc(OCCNC(=O)N(C)Cc2ccccc2)c1`, the cytotoxicity at 10 µM was -13.2%.

Work on `O=C(CN1CCCC1Cn1cncn1)Nc1ccc(Cl)cn1` (configuration not stated) yielded a cytotoxicity at 10 µM of -5.89%.

For `COC(C)(C)CNC(=O)N1CCCC1c1c(C)n[nH]c1C` (configuration not stated), the cytotoxicity at 10 µM was 1.76%.

Compound `CN(Cc1ccc(N(C)C)cc1)C(=O)CSc1ccc(Br)cc1` has a cytotoxicity at 10 µM of 45.6%.

Work on `NC(CC1CCCC1)c1ccc(Oc2ccccc2)cc1` (configuration not stated) yielded a cytotoxicity at 10 µM of 3.72%.

In the case of `Cc1cnn(CC(=O)NCC2(O)CCCc3ccccc32)c1` (configuration not stated), the cytotoxicity at 10 µM was -38%.

`Clc1cnccc1NCc1cccc(COC2CCOCC2)c1` gave a cytotoxicity at 10 µM of 53.9%.

In the case of `CCCC(=O)N1CCCN(C(=O)c2oc(C)nc2C)CC1`, the cytotoxicity at 10 µM was -3.92%.

`Fc1ccc(C(NCc2nnc(-c3ccco3)o2)C2CCC2)cc1` (configuration not stated) showed a cytotoxicity at 10 µM of -36.3%.

In the case of `CC(C)c1nc(COc2cccc3c2NC(=O)CO3)cs1`, the cytotoxicity at 10 µM was 35.8%.

Compound `O=C(CN1CCc2sccc2C1)Nc1ccnc2ccnn12` has a cytotoxicity at 10 µM of 46.8%.

Compound `CCc1nnsc1C(=O)NC1CCN(CCOc2ccc(Br)cc2)CC1` has a cytotoxicity at 10 µM of -9.56%.

Compound `COc1ccc(NC(C)=O)c(N2CCN(C(C)=O)CC2)n1` has a cytotoxicity at 10 µM of -8.83%.

Work on `Cc1ncnc2c1CCN(C(=O)N(C)C)CC2` yielded a cytotoxicity at 10 µM of -79.1%.

With `CC(C)n1c2ccccc2c2c1cc(C(=O)N(C)C)n2C` the cytotoxicity at 10 µM was -85.4%.

Work on `O=C(CCO)N1CC[C@@H]2CN(C(=O)c3ccco3)CCO[C@@H]2C1` yielded a cytotoxicity at 10 µM of -72.6%.

In the case of `COCCC(=O)N1CCC2(CN(Cc3cccc(Cl)c3)C2)C1`, the cytotoxicity at 10 µM was -79.6%.

With `COc1cccc(OC2CN(C(=O)c3cc(CC(C)C)nn3C)C2)c1` the cytotoxicity at 10 µM was 53.2%.

Work on `COc1ccc2cc(C3CN(C(=O)CCNC(C)=O)CCO3)ccc2c1` (configuration not stated) yielded a cytotoxicity at 10 µM of 9.85%.

`CCCC1(CO)CCCN(Cc2nccs2)C1` (configuration not stated) gave a cytotoxicity at 10 µM of 1.41%.

For `Cc1ccc(C2(O)CCN(C(=O)CCn3ccc(=O)[nH]c3=O)CC2)nc1`, the cytotoxicity at 10 µM was 1.99%.

With `Cc1nc(CCN)cc(N2CCC(O)(c3ccc(Cl)cc3)CC2)n1` the cytotoxicity at 10 µM was -2.24%.

In the case of `CCOC(=O)C1(Cc2ccc(Cl)cc2)CCN(Cc2ncc[nH]2)CC1`, the cytotoxicity at 10 µM was -2.36%.

Compound `c1ccc2sc(N3CCN(c4ncnc5c4CCC5)CC3)nc2c1` has a cytotoxicity at 10 µM of 56.7%.

`FC(F)(F)c1cccc(OC2CCN(Cc3ncc[nH]3)CC2)c1` gave a cytotoxicity at 10 µM of -2.45%.

With `CCn1cc(-c2cc(-c3ccn(C)c3)nc(N)c2C#N)cc1C#N` the cytotoxicity at 10 µM was 2.11%.

For `Cc1csc2c(N3CCC(Cn4cc(C(C)(C)O)nn4)CC3)ncnc12`, the cytotoxicity at 10 µM was 29.9%.

Compound `Nc1cc(N2CCCC(COc3ccc(F)cc3)C2)nc(N)n1` (configuration not stated) has a cytotoxicity at 10 µM of -7.58%.

With `CC(=O)N1CCc2nc(N(C)C)nc(NCCc3ccccc3)c2CC1` the cytotoxicity at 10 µM was -2.38%.

Work on `O=C1NCCCC12CCN(c1nc3c(c(C(F)(F)F)n1)CCCC3)C2` (configuration not stated) yielded a cytotoxicity at 10 µM of -7.11%.

With `CCC(C)N(Cc1cc(C)n[nH]1)Cc1ccccc1Cl` (configuration not stated) the cytotoxicity at 10 µM was 6.65%.

For `O=C1N(Cc2ccc(F)c(F)c2)CCCC12CCN(C1CCSCC1)C2` (configuration not stated), the cytotoxicity at 10 µM was -19.1%.

Compound `CCOCc1ccc(CNc2cncc(-n3cccn3)n2)cc1` has a cytotoxicity at 10 µM of 20.8%.

Compound `COc1cc(C(=O)Nc2nc(C)no2)ccc1OC(F)F` has a cytotoxicity at 10 µM of -4.29%.

Compound `COc1ccc(C)cc1CN1CCCC1c1noc(C2CC2)n1` (configuration not stated) has a cytotoxicity at 10 µM of 16.3%.

With `c1cnn(CC2CCCN2c2ncnc3sccc23)c1` (configuration not stated) the cytotoxicity at 10 µM was 38.1%.

Compound `Cn1ncc(NCc2cccc(COC(C)(C)C)c2)c(Cl)c1=O` has a cytotoxicity at 10 µM of 42.2%.

Work on `Cc1nc(C)n(CC2CCCN(c3ncnc4c3CCC4)C2)n1` (configuration not stated) yielded a cytotoxicity at 10 µM of 30.5%.

For `Cn1ccnc1CN(Cc1ccccn1)Cc1ccccc1Cl`, the cytotoxicity at 10 µM was 11.5%.

For `CC(C)CN1C(=O)C2(CCN(Cc3nccs3)C2)c2ccccc21` (configuration not stated), the cytotoxicity at 10 µM was 0.371%.

With `Fc1cccc(N2CCCC3(CN(Cc4ccncc4)CCO3)C2)c1` (configuration not stated) the cytotoxicity at 10 µM was 8.98%.

`Fc1cccc(N2CCCC3(C2)CN(c2ncccn2)CCO3)c1` (configuration not stated) gave a cytotoxicity at 10 µM of 17.4%.

For `CCc1cnc(N2CCc3cc(C(=O)NC)c(N(C)C)nc3CC2)nc1`, the cytotoxicity at 10 µM was -125%.

Work on `CN(C)C(=O)CN1C(=O)C[C@@H]2[C@@H]1CCN2Cc1cccc(C#N)c1` yielded a cytotoxicity at 10 µM of -61.3%.

In the case of `CN(C)c1nccc(N2CCO[C@H]3CN(Cc4nccn4C)C[C@H]32)n1`, the cytotoxicity at 10 µM was -123%.

Work on `Cc1ccc(C(=O)N2CC[C@@H]3[C@H]2CCC(=O)N3CCN(C)C)cn1` yielded a cytotoxicity at 10 µM of -0.726%.

In the case of `Fc1cnc(N2CCN3C[C@H](Oc4cccnc4)C[C@H]3C2)nc1`, the cytotoxicity at 10 µM was 13.1%.

In the case of `Cc1ccc(C(=O)N2CCC3(CCN3c3ncccn3)C2)cn1` (configuration not stated), the cytotoxicity at 10 µM was -135%.

Work on `CC(=O)c1cc(CN2C[C@@H]3CC[C@H]2CN(S(=O)(=O)N(C)C)C3)cs1` yielded a cytotoxicity at 10 µM of -8.19%.
